Data as given in ChEMBL document CHEMBL3751835, “Discovery of the imidazole-derived GPR40 agonist AM-3189” (Bioorg Med Chem Lett, 2016).
Activity calls are given as the source filed them. The calls are words filed in the database; no cut-off is given here.

Key:
Mus musculus [1] = assay: Reduction of blood glucose AUC in human GPR40 knock-in chimeric mouse at 30 mg/kg, po administered 1 hr prior to glucose challenge by OGTT; assay type: functional, organism-based
Method in brief: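 Female human GPR40 knock-in mice, 28 weeks old, fasted 6 h, then dosed by oral gavage with compound formulated in 1% methylcellulose, 1% Tween-80. Glucose 2 g/kg was given by oral gavage 1 h after the drug. Blood glucose was read from tail-vein samples at several time points with a glucometer.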

[2] = Clearance in dog at 0.5 mg/kg, iv; assay type: ADME, organism-based, Canis lupus familiaris; details: in vivo
Method in brief: (§1)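 Oral doses given as a suspension in aqueous 1% Tween 80 in 1% methylcellulose; IV doses formulated in 10% N,N-dimethylacetamide, 10% ethanol, 30% propylene glycol, 50% sterile water. Animals per species: mouse n = 2 (plasma from two mice at each time point), rat n = 2, dog n = 3, cynomolgus monkey n = 3.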

[3] = Clearance in cynomolgus monkey at 0.5 mg/kg, iv; assay type: ADME, organism-based, Macaca fascicularis; details: in vivo; method in brief: as §1
Pancreatic islet [4] = assay: Induction of glucose-stimulated insulin release in human GPR40 knock-in mouse pancreatic islets by insulin ELISA in presence of 0.1% human serum albumin and glucose; assay type: functional
Method in brief: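 Islets were isolated from knock-in mice in which the mouse GPR40 gene is replaced by human GPR40. Glucose-stimulated insulin secretion was measured in buffer containing 16.7 mM glucose and 0.1% human serum albumin.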

[5] = biological target: T1, Peroxisome proliferator-activated receptor alpha (Homo sapiens) (UniProt Q07869); assay: Activity at PPARalpha (unknown origin) by cell based assay
T1 sequence (whole entry): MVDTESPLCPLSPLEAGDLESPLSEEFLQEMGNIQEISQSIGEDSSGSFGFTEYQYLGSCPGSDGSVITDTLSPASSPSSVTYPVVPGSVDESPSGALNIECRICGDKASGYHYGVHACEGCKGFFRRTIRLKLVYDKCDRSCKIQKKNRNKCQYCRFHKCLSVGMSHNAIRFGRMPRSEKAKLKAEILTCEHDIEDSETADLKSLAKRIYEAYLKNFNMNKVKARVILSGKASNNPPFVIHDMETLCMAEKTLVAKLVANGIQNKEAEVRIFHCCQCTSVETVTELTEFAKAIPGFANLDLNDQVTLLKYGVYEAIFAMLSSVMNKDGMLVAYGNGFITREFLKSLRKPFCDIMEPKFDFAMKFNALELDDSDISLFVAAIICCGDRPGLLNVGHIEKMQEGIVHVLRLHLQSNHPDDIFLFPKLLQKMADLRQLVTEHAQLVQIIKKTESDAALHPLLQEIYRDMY

[6] = Cmax in dog at 2 mg/kg, po; assay type: ADME, organism-based, Canis lupus familiaris; design: dose 2 mg/kg, route oral; details: in vivo; method in brief: as §1
[7] = Agonist activity at dog GPR40 in presence of 0.01% human serum albumin; design: species or system Canis lupus familiaris
Canis lupus familiaris = species on record: Canis lupus familiaris; assay: Agonist activity at dog GPR40 in presence of 0.01% human serum albumin relative to AMG 837
[8] = Cmax in rat at 2 mg/kg, po; assay type: ADME, organism-based; design: dose 2 mg/kg, route oral; details: in vivo; method in brief: as §1
[9] = biological target: T2, Free fatty acid receptor 1 (Sus scrofa) (UniProt F1RM69); assay: Agonist activity at pig GPR40 in presence of 0.01% human serum albumin
T2 sequence (whole entry): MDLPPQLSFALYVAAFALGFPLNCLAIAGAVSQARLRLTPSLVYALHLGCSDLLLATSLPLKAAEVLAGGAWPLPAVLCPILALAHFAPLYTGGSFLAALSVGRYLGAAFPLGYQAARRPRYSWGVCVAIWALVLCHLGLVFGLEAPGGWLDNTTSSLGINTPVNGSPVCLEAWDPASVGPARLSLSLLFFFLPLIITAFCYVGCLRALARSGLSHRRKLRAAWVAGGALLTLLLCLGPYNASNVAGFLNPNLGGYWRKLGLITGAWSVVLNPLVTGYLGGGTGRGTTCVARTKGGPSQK

[10] = biological target: Free fatty acid receptor 1 (Rattus norvegicus, UniProt Q8K3T4); assay: Agonist activity at rat GPR40 in presence of 0.01% human serum albumin
[11] = Volume of distribution at steady state in cynomolgus monkey at 0.5 mg/kg, iv; assay type: ADME, organism-based, Macaca fascicularis; details: in vivo, read-out: Vdss; method in brief: as §1
MDR1 [12] = assay: Efflux ratio of permeability from basolateral to apical over apical basolateral side in MDCK cells expressing MDR1; assay type: ADME, cell-based, Canis lupus familiaris; details: dog
[13] = Half life in dog at 0.5 mg/kg, iv; assay type: ADME, organism-based, Canis lupus familiaris; details: in vivo; method in brief: as §1
[14] = Cmax in cynomolgus monkey at 5 mg/kg, po; assay type: ADME, organism-based, Macaca fascicularis; design: dose 5 mg/kg, route oral; details: in vivo; method in brief: as §1
[15] = biological target: Free fatty acid receptor 1 (Homo sapiens, UniProt O14842); assay: Partial agonist activity at human GPR40 expressed in CHO cells measured over 20 secs interval by luminometric analysis in presence of 100% human serum; assay type: cell-based
Method in brief: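 Aequorin chemiluminescence read-out of calcium flux in a CHO line stably transfected with human GPR40, giving EC50. Run in buffer containing 0.01% human serum albumin, or in 100% human serum to test activity with plasma proteins present.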

[16] = biological target: T3, Peroxisome proliferator-activated receptor delta (Homo sapiens) (UniProt Q03181); assay: Activity at PPARdelta (unknown origin) by cell based assay
T3 sequence (whole entry): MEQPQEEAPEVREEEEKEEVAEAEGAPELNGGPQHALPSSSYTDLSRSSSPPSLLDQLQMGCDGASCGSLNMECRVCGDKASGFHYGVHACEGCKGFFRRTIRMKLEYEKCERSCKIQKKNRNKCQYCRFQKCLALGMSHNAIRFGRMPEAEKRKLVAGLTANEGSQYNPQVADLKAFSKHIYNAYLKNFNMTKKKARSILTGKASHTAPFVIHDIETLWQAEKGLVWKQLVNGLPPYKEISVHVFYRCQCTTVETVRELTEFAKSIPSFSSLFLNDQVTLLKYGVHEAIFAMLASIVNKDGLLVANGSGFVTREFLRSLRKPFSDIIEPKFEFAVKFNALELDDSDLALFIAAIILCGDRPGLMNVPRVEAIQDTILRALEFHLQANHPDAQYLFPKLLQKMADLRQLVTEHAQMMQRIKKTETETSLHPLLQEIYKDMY

[17] = biological target: Free fatty acid receptor 1 (Rattus norvegicus) (UniProt Q8K3T4); assay: Agonist activity at rat GPR40 in presence of 0.01% human serum albumin relative to AMG 837
Pancreatic islet [18] = assay: Induction of insulin release in human pancreatic islets; assay type: functional
[19] = Cmax in mouse at 5 mg/kg, po; assay type: ADME, organism-based; design: dose 5 mg/kg, route oral; details: in vivo; method in brief: as §1
[20] = Oral bioavailability in rat at 2 mg/kg; assay type: ADME, organism-based; details: in vivo; method in brief: as §1
[21] = Half life in cynomolgus monkey at 0.5 mg/kg, iv; assay type: ADME, organism-based, Macaca fascicularis; details: in vivo; method in brief: as §1
[22] = Half life in rat at 0.5 mg/kg, iv; assay type: ADME, organism-based; details: in vivo; method in brief: as §1
MDR1 [23] = assay: Permeability across apical to basolateral side in MDCK cells expressing MDR1; assay type: ADME, cell-based, Canis lupus familiaris; details: dog, read-out: permeability
Mus musculus [24] = assay: Reduction of blood glucose AUC in human islet transplanted nude chimeric mouse at 1 and 10 mg/kg, po administered 1 hr prior to glucose challenge by OGTT; assay type: functional, organism-based
Method in brief: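 Nude mice had their endogenous pancreatic β-cells ablated with streptozotocin and were rescued to euglycemia by human islets transplanted under the kidney capsule. Compound was dosed before a glucose challenge, and the glucose AUC was determined.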

[25] = tested on: GPR40 (hamster, Mesocricetus auratus); assay: Agonist activity at hamster GPR40 in presence of 0.01% human serum albumin

Chain of Free fatty acid receptor 1 (Rattus norvegicus) (Q8K3T4 whole entry): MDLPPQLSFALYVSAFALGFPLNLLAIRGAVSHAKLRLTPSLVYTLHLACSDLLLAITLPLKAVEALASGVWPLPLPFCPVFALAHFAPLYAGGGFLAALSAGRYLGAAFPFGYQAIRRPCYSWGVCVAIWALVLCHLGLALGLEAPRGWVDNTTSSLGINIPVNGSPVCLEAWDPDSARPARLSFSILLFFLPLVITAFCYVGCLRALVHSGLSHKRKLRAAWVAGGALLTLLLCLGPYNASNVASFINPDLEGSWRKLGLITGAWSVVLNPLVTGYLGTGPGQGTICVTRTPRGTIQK
Chain of Free fatty acid receptor 1 (Rattus norvegicus, UniProt Q8K3T4) (Q8K3T4 whole entry): as above
Chain of Free fatty acid receptor 1 (Homo sapiens, UniProt O14842) (O14842 whole entry): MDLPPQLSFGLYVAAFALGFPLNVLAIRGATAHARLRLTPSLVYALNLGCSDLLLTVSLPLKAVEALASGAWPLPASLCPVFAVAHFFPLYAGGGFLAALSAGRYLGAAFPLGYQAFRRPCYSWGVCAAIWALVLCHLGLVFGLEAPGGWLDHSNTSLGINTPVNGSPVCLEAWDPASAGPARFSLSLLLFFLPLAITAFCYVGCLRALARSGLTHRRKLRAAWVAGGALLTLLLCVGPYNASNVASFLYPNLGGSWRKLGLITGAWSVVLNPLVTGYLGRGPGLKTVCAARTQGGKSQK

clearance [2]: 2.5 mL/min/kg
clearance [3]: 4.5 mL/min/kg
Activity [5]: inactive
Cmax [6]: 4400 nM
EC50 [7]: 37 nM
Emax (Canis lupus familiaris): 37%
Cmax [8]: 770 nM
Activity [9]: inactive
EC50 [10]: 640 nM
Vd [11]: 1.6 L/kg
efflux ratio (MDR1 [12]): 22
half-life [13]: 5.1 h
Cmax [14]: 1190 nM
EC50 [15]: 10000 nM
Activity [16]: inactive
Emax [17]: 41%
Cmax [19]: 4890 nM
bioavailability [20]: 43%
half-life [21]: 7.6 h
half-life [22]: 1.6 h
Papp A→B (MDR1 [23]): 1.4 ×10⁻⁶ cm/s
Activity [25]: inactive
Structure (SMILES): Cc1cc(Cl)ccc1-c1cccc(COc2ccc([C@H](CC(=O)O)c3nccn3C)cc2)c1
Activity (Mus musculus [1]): Active
Activity (Pancreatic islet [4]): Active
Activity (Pancreatic islet [18]): Active
Activity (Mus musculus [24]): Active
